A short description of assay [1]: Her2 expression decrease, cell viability multiplex – SKBR3 breast tumor cells, AlphaScreen, ATP viability, primary screen (AID 461;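 active = Her2 level under about 52% in both replicate screens, with viability over 70% of control, limit read from the data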;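 for Her2 level: lower value means less Her2 protein in the cells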;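 for viability: percent of carrier control wells set as 100% viability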). The note with it: SKBR3 Her2 protein level, 18-24 h, measured here: SKBR3 viability, ATP luminescence, at 10 µM.
The target in assay [2] is Receptor tyrosine-protein kinase erbB-2 (Homo sapiens) (UniProt P04626). Described as above. The note with it: 18-24 h, at 10 µM, stronger effect = lower value.
Chain of Receptor tyrosine-protein kinase erbB-2 (Homo sapiens) (P04626 whole entry, looked up): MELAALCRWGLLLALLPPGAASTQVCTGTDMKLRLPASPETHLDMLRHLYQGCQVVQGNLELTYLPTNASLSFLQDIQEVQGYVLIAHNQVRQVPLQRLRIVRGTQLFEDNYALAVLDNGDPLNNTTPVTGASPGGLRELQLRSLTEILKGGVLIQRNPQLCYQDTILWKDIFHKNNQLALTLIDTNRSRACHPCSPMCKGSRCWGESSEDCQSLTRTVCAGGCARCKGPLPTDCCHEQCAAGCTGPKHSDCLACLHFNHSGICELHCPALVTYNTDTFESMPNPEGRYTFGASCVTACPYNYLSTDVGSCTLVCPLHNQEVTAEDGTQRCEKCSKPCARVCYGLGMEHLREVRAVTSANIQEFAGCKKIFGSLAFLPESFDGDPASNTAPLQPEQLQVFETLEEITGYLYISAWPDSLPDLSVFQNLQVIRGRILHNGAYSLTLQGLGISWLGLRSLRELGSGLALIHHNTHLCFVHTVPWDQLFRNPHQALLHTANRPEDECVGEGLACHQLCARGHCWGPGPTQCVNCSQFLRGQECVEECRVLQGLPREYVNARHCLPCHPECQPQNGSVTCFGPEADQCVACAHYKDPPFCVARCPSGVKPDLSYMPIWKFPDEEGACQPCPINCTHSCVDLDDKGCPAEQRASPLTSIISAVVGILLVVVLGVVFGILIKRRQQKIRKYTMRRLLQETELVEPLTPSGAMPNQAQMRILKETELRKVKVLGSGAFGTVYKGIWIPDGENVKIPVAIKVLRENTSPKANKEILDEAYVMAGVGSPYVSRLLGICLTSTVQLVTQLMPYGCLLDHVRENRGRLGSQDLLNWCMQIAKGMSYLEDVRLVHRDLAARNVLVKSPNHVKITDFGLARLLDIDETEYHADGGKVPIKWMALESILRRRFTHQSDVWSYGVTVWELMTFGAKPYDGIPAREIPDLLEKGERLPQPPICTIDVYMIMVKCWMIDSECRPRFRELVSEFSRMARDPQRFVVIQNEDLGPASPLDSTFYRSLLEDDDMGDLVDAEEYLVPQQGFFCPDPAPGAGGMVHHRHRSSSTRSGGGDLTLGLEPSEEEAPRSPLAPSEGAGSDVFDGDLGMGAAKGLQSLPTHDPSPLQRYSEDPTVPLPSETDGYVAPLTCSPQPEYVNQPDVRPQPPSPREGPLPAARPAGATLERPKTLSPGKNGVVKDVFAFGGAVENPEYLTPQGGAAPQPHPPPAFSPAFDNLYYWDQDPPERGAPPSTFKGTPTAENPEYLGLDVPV
The nature of assay [3]: reduced viability of SK-BR-3 breast cancer cells – cell-based, 24 h, human, pilot screen (AID 572).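 Note: compound exposure lasted between 18 and 24 h rather than exactly 24 h; 100% = carrier-treated control wells.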 Particulars: SK-BR-3 viability, CellTiter-Glo luminescence, at 10 µM, stronger effect = lower value.
A short description of assay [4]: HUVEC growth inhibition – cell-based, human, primary screen (AID 575;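 active = viability at or below 30% in both replicate assays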;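 note: 100% = median of untreated cell wells with 0.1% DMSO on each plate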). Particulars: HUVEC proliferation, CellTiter-Glo luminescence, 72 h; at 10 µM; stronger effect = lower value. An outline of the steps:
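Assay system: primary human umbilical vein endothelial cells / Buffer or medium: endothelial basal medium with 2% FBS plus growth supplements / Compound dosing: one dose, 10 µM final, 0.1% DMSO / Timing: 72 h treatment at 37 °C / Signal: CTG luminescence / Benchmarks: 32 DMSO-only cell-control wells (high), 32 MePR drug-control wells (low) per plate / Plate: collagen-coated 384-well format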

A short description of assay [5]: H69AR cell proliferation blockers – human, duplicate replicates, primary screen (AID 580;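 active = viability at or under a set limit in both replicates, limit being median viability minus 3 SD, cut at about 48% in these data, passing the limit was not always enough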;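 note: 100% = mean luminescence of untreated wells and 0% = no signal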). The note with it: H69AR lung tumor cells viability, ATP luminescence, 72 h; at 10 µM; stronger effect = lower value.
Assay [6] can be described thus: MRP1 drug-resistance reversers in H69AR cells – cell-based, doxorubicin co-treatment, pilot screen (AID 601;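 active = viability loss from added drug above about 55%, and viability with drug at most 40%, in both replicates, limit read from the data, passing the limit was not always enough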). The note with it: CellTiter-Glo, 72 h, at 10 µM; for differential viability (reversal): stronger effect = higher value.
Assay [7] is described as follows: yeast transport mutant growth inhibition pilot in 384-well plates, post-Golgi transport modulator project (AID 636; in the data active = inhibition above about 31%). The note with it: absorbance 615 nm, about 18 h, stronger effect = higher value.
The nature of assay [8]: growth suppression of yeast trafficking mutant, preliminary HTS, modulators of trafficking downstream of Golgi apparatus project, 1536-format plate, OD 615 nm (AID 637; in the data active = inhibition above about 30%). The note with it: yeast transport mutant growth, absorbance 615 nm, 18 h; stronger effect = higher value.
The mark [9] stands for this setting: H69AR cells + 2 uM doxorubicin, measured here: viability with 2 uM doxorubicin, stronger effect = lower value.
Setting [10] is: H69AR cells, compound alone cytotoxicity.

Active and inactive are the calls of the source.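 Rule for the calls, unless noted: active = viability at or below 10% of carrier control in both of two separate runs; inconclusive = viability at or below 10% in only one of the two runs; inactive = the rest.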

As to `CCSc1nc(C)nc2c1oc1ccccc12`, the viability in assay [1] was 78.5%; in assay [3] it was 78.5% (inactive); in assay [4] it was 92.6% (inactive); in assay [5] it was 97.7% (inactive); in assay [6] (setting [9]), 87.7%; in assay [6] (setting [10]), 97.7%. The Her2 level in assay [2] is 82% (inactive). Also, the differential viability (reversal) in assay [6] (H69AR cells + 2 uM doxorubicin) was 10% (inactive). Besides, the inhibition was -4.67% (inactive) in assay [7] and -5.74% (inactive) in assay [8].
As for `CCCCNC(=O)c1nc2ncc(Br)cn2n1`, the viability in assay [1] is 108%; in assay [3] it was 108% (inactive); in assay [4], 100% (inactive); in assay [5], 85.4% (inactive); in assay [6] (setting [9]), 91.4%; in assay [6] (setting [10]), 85.4%. For the same molecule, the Her2 level in assay [2] is 75% (inactive). Further, in assay [6] (H69AR cells + 2 uM doxorubicin), the differential viability (reversal) is -5.97% (inactive). Moreover, the figures for the inhibition in assay [7] and in assay [8] were -3.51% (inactive) and -2.3% (inactive), respectively.
For `O=C(Nc1cccnc1)c1cccc(NC(=O)c2ccco2)c1`, the viability in assay [1] was 97.5%; in assay [3] it was 97.5% (inactive); in assay [4] it was 94.4% (inactive); in assay [5], 89.9% (inactive); in assay [6] (setting [9]), 89.3%; in assay [6] (setting [10]), 89.9%. In addition, the Her2 level in assay [2] was 85% (inactive). Besides, the differential viability (reversal) in assay [6] (H69AR cells + 2 uM doxorubicin) was 0.575% (inactive). The values for the inhibition in assay [7] and in assay [8] were -1.56% (inactive) and 4.1% (inactive), respectively.
`CCN(CC)S(=O)(=O)c1ccc2oc(SCc3ccc(F)cc3)nc2c1`: the viability in assay [1] is 93.5%; in assay [3], 93.5% (inactive); in assay [4], 68.5% (inactive); in assay [5], 80.1% (inactive); in assay [6] (setting [9]) it was 95%; in assay [6] (setting [10]), 80.1%. In addition, the Her2 level in assay [2] is 82.5% (inactive). In assay [6] (H69AR cells + 2 uM doxorubicin), the differential viability (reversal) is -14.8% (inactive). The inhibition is 0.54% (inactive) in assay [7] and -0.95% (inactive) in assay [8].
`CCCCn1nnnc1SCC(=O)Nc1cccc(C)n1`: the viability in assay [1] is 108%; in assay [3] it was 108% (inactive); in assay [4] it was 111% (inactive); in assay [5], 113% (inactive); in assay [6] (setting [9]), 105%; in assay [6] (setting [10]), 113%. The Her2 level in assay [2] was 115% (inactive). Besides, in assay [6] (H69AR cells + 2 uM doxorubicin), the differential viability (reversal) was 7.5% (inactive). The inhibition in assay [7] was 2.3% (inactive); in assay [8] it was 3.5% (inactive).
As to `CCOCCn1cnc2sc(C(=O)NCC(=O)OCC)c(C)c2c1=O`, the viability in assay [1] is 95.5%; in assay [3], 95.5% (inactive); in assay [4], 86.6% (inactive); in assay [5], 86.8% (inactive); in assay [6] (setting [9]), 88.7%; in assay [6] (setting [10]) it was 86.8%. The Her2 level in assay [2] was 90% (inactive). Besides, in assay [6] (H69AR cells + 2 uM doxorubicin), the differential viability (reversal) was -1.89% (inactive). The inhibition is -2.37% (inactive) in assay [7] and 2.9% (inactive) in assay [8].
Take `c1ccc(-c2cc3c(nn2)CCc2nonc2-3)cc1`: the viability in assay [1] was 98.5%; in assay [3], 98.5% (inactive); in assay [4], 117% (inactive); in assay [5], 97.8% (inactive); in assay [6] (setting [9]) it was 108%; in assay [6] (setting [10]), 97.8%. In assay [2], the Her2 level was 102% (inactive). Moreover, in assay [6] (H69AR cells + 2 uM doxorubicin), the differential viability (reversal) is -9.73% (inactive). For the same molecule, the inhibition is 0% (inactive) in assay [7] and 4.26% (inactive) in assay [8].
For `COc1ccc(CC(=O)OCC(=O)NC(=O)NC2CCCCC2)cc1`, the viability in assay [1] was 96.5%; in assay [3], 96.5% (inactive); in assay [4], 100% (inactive); in assay [5], 92.4% (inactive); in assay [6] (setting [9]), 93%; in assay [6] (setting [10]) it was 92.4%. Also, in assay [2], the Her2 level was 94% (inactive). Further, the differential viability (reversal) in assay [6] (H69AR cells + 2 uM doxorubicin) was -0.595% (inactive). Besides, the values for the inhibition in assay [7] and in assay [8] were -5.13% (inactive) and -0.73% (inactive), respectively.
As to `C1CCc2nnc(-c3nnc4n3CCCCC4)n2CC1`, the viability in assay [1] is 86.5%; in assay [3] it was 86.5% (inactive); in assay [4], 104% (inactive); in assay [5] it was 93% (inactive); in assay [6] (setting [9]), 86.4%; in assay [6] (setting [10]), 93%. In assay [2], the Her2 level is 99.5% (inactive). Moreover, the differential viability (reversal) in assay [6] (H69AR cells + 2 uM doxorubicin) is 6.52% (inactive). For the same molecule, the inhibition in assay [7] is -1.28% (inactive); in assay [8] it was 1.67% (inactive).
Turning to `COc1ccc(C(=O)OCC(=O)NCc2ccco2)cc1OC`, the viability in assay [1] is 110%; in assay [3] it was 110% (inactive); in assay [4], 102% (inactive); in assay [5], 78.4% (inactive); in assay [6] (setting [9]), 82.1%; in assay [6] (setting [10]) it was 78.4%. In assay [2], the Her2 level is 89.5% (inactive). For the same molecule, in assay [6] (H69AR cells + 2 uM doxorubicin), the differential viability (reversal) was -3.74% (inactive). The inhibition in assay [7] is -1.95% (inactive); in assay [8] it was -6.23% (inactive).
`CC1(c2ccc(Cl)cc2)NC(=O)N(CC(=O)NC(=O)NCc2ccco2)C1=O` (stereo not given): the viability in assay [1] is 96%; in assay [3] it was 96% (inactive); in assay [4], 61.5% (inactive); in assay [5] it was 107% (inactive); in assay [6] (setting [9]), 81%; in assay [6] (setting [10]) it was 107%. Moreover, the Her2 level in assay [2] is 80.5% (inactive). Moreover, the differential viability (reversal) in assay [6] (H69AR cells + 2 uM doxorubicin) is 26.4% (inactive). Moreover, the inhibition in assay [7] is -3.82% (inactive); in assay [8] it was -0.33% (inactive).
`CCc1nnc2sc(-c3cc(-c4ccccc4)nc4ccccc34)nn12`: the viability in assay [1] is 71%; in assay [3], 71% (inactive); in assay [4], 75.5% (inactive); in assay [5] it was 86.9% (inactive); in assay [6] (setting [9]) it was 87.1%; in assay [6] (setting [10]) it was 86.9%. Moreover, the Her2 level in assay [2] is 65% (inactive). In addition, in assay [6] (H69AR cells + 2 uM doxorubicin), the differential viability (reversal) is -0.185% (inactive). The inhibition in assay [7] is -1.82% (inactive); in assay [8], 1% (inactive).
Turning to `Cc1ccc(F)cc1NC(=O)Cc1nn(C)c(=O)c2ccccc12`, the viability was 96.5% in assay [1]; 96.5% (inactive) in assay [3]; 74.1% (inactive) in assay [4]; 93.4% (inactive) in assay [5]; 77.6% in assay [6] (setting [9]); 93.4% in assay [6] (setting [10]). For the same molecule, the Her2 level in assay [2] is 74.5% (inactive). Besides, in assay [6] (H69AR cells + 2 uM doxorubicin), the differential viability (reversal) was 15.8% (inactive). Further, the inhibition in assay [7] was -0.66% (inactive); in assay [8] it was -0.16% (inactive).
`Cc1ccc(-c2noc(CCC(=O)NCC3CCN(Cc4cccc(C)c4)CC3)n2)cc1`: the viability in assay [1] is 93.5%; in assay [3], 93.5% (inactive); in assay [4], 53.9% (inactive); in assay [5] it was 84.6% (inactive); in assay [6] (setting [9]) it was 95.6%; in assay [6] (setting [10]), 84.6%. The Her2 level in assay [2] is 82.5% (inactive). In assay [6] (H69AR cells + 2 uM doxorubicin), the differential viability (reversal) was -11% (inactive). In addition, the figures for the inhibition in assay [7] and in assay [8] were -4.87% (inactive) and 1.83% (inactive), respectively.
As to `COCCN1C(=O)C(=O)/C(=C(/O)c2cccc(OC)c2)C1c1ccncc1` (stereo not given), the viability in assay [1] is 99%; in assay [3] it was 99% (inactive); in assay [4] it was 101% (inactive); in assay [5], 93% (inactive); in assay [6] (setting [9]) it was 96.5%; in assay [6] (setting [10]), 93%. For the same molecule, in assay [2], the Her2 level was 104% (inactive). For the same molecule, the differential viability (reversal) in assay [6] (H69AR cells + 2 uM doxorubicin) is -3.51% (inactive). Also, the inhibition in assay [7] is -0.26% (inactive); in assay [8], 3.64% (inactive).
`CC(=O)Nc1c(-c2ccc(F)cc2)nc2ccccn12`: the viability is 94.5% in assay [1]; 94.5% (inactive) in assay [3]; 114% (inactive) in assay [4]; 87.7% (inactive) in assay [5]; 107% in assay [6] (setting [9]); 87.7% in assay [6] (setting [10]). Further, in assay [2], the Her2 level is 107% (inactive). Also, in assay [6] (H69AR cells + 2 uM doxorubicin), the differential viability (reversal) is -19.5% (inactive). The inhibition in assay [7] is -4.67% (inactive); in assay [8], 1% (inactive).

For the origin of these results see PubChem BioAssay.
